Measured values from publication PMC8436581 (Molecular Diversity, 2021).
“Also recorded” adds a separate entry of the source. Where two headings read alike, the source gives them in different places.

Columns and labels:
[1] = tested on: α-glycosidase; assay: In vitro α-glycosidase inhibition assay; format: biochemical; details: ratio of IC50 values against acarbose
[2] = tested on: α-glycosidase; assay: Enzyme kinetic study; format: biochemical; details: Lineweaver–Burk plot
In short: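 Double-reciprocal analysis: reciprocal rate (1/V) plotted against reciprocal substrate concentration (1/[S]) at several inhibitor concentrations to assign the inhibition mode; Ki obtained from a secondary plot of inhibitor concentration [I] versus 1/Vi'max.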

[3] = biological target: α-glycosidase; details: cited from earlier work

## O=C(Cn1cc(COc2ccc(-c3nc4ccccc4[nH]3)cc2)nn1)Nc1cnc(-c2ccccc2)s1 [9a, 2-{4-[4-(1H-1,3-benzodiazol-2-yl)phenoxymethyl]-1H-1,2,3-triazol-1-yl}-N-(2-phenyl-1,3-thiazol-5-yl)acetamide]
[1]
  improvement in potency compared to acarbose: around 39 fold

## O=C(Cn1cc(COc2ccc(-c3nc4ccccc4[nH]3)cc2)nn1)Nc1cnc(-c2ccc(Br)cc2)s1 [9c, 2-{4-[4-(1H-1,3-benzodiazol-2-yl)phenoxymethyl]-1H-1,2,3-triazol-1-yl}-N-[2-(4-bromophenyl)-1,3-thiazol-5-yl]acetamide]
[2]
  type of inhibition: uncompetitive inhibitors; also recorded: uncompetitive type of inhibition

## COc1cc(-c2nc3ccccc3[nH]2)ccc1OCc1cn(CC(=O)Nc2cnc(-c3ccccc3)s2)nn1 [9g, 2-{4-[4-(1H-1,3-benzodiazol-2-yl)-2-methoxyphenoxymethyl]-1H-1,2,3-triazol-1-yl}-N-(2-phenyl-1,3-thiazol-5-yl)acetamide]
[2]
  type of inhibition: uncompetitive inhibitors; also recorded: uncompetitive type of inhibition

## COc1cc(-c2nc3ccccc3[nH]2)ccc1OCc1cn(CC(=O)Nc2cnc(-c3ccc(C)cc3)s2)nn1 [9i, 2-{4-[4-(1H-1,3-benzodiazol-2-yl)-2-methoxyphenoxymethyl]-1H-1,2,3-triazol-1-yl}-N-[2-(4-methylphenyl)-1,3-thiazol-5-yl]acetamide]
[1]
  improvement in potency compared to acarbose: 15 fold

## Cc1ccc(-c2ncc(NC(=O)Cn3cc(COc4ccc(-c5nc6ccc(C)cc6[nH]5)cc4)nn3)s2)cc1 [9m, 2-{4-[4-(6-Methyl-1H-1,3-benzodiazol-2-yl)phenoxymethyl]-1H-1,2,3-triazol-1-yl}-N-[2-(4-methylphenyl)-1,3-thiazol-5-yl]acetamide]
[2]
  type of inhibition: uncompetitive inhibitors; also recorded: uncompetitive type of inhibition

## C[C@H]1O[C@H](O[C@H]2[C@H](O)[C@@H](O)[C@@H](O[C@H]3[C@H](O)[C@@H](O)C(O)O[C@@H]3CO)O[C@@H]2CO)[C@H](O)[C@@H](O)[C@@H]1N[C@H]1C=C(CO)[C@@H](O)[C@H](O)[C@H]1O (stereo partly shown) [Acarbose]
[3]; arylthiazole-pyridine derivatives
  IC50: 856.5 ± 5.6 µM
[3]; benzimidazole bearing bis-Schiff bases
  IC50: 38.5 µM
[3]; benzimidazole-1,2,3-triazole hybrids
  IC50: 750 ± 12.5 µM
[3]; benzimidazole-based oxadiazole derivatives
  IC50: 38.5 ± 0.8 µM
[3]; thiourea derivatives bearing benzimidazole
  IC50: 774 µM
